Assay results published in ChEMBL document CHEMBL1142365, “Synthesis and evaluation of stilbenylbenzoxazole and stilbenylbenzothiazole derivatives for detecting beta-amyloid fibrils” (Bioorg Med Chem Lett, 2008).

Assay: Displacement of [125I]TZDM from beta amyloid protein 42
Summary of the method: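 Competition binding against [125I]TZDM on pre-formed Ab42 aggregates. Mixtures incubated 3 h at room temperature. Bound and free radioligand separated by vacuum filtration through GF/B filters, then two washes with 10% EtOH at room temperature. Filter-bound radioactivity counted by gamma counter. Ki obtained by nonlinear regression of the inhibition data.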

| Ki [nM] | SMILES |
| --- | --- |
| 0.41 | Nc1ccc(/C=C/c2ccc(-c3nc4cc(OCCF)ccc4s3)cc2)cc1 |
| 0.1 | CNc1ccc(/C=C/c2ccc(-c3nc4cc(OCCF)ccc4s3)cc2)cc1 |
| 0.32 | Nc1ccc(/C=C/c2ccc(-c3nc4cc(OCCF)ccc4o3)cc2)cc1 |
| 0.38 | CNc1ccc(/C=C/c2ccc(-c3nc4cc(OCCCF)ccc4s3)cc2)cc1 |
| 0.49 | CN(C)c1ccc(/C=C/c2ccc(-c3nc4cc(OCCCF)ccc4s3)cc2)cc1 |
| 0.5 | CNc1ccc(/C=C/c2ccc(-c3nc4ccc(OCCF)cc4o3)cc2)cc1 |
| 0.47 | Nc1ccc(/C=C/c2ccc(-c3nc4ccc(OCCF)cc4o3)cc2)cc1 |
| 0.45 | CNc1ccc(/C=C/c2ccc(-c3nc4cc(OCCCF)ccc4o3)cc2)cc1 |
| 0.35 | CN(C)c1ccc(/C=C/c2ccc(-c3nc4cc(OCCF)ccc4s3)cc2)cc1 |
| 0.59 | Nc1ccc(/C=C/c2ccc(-c3nc4ccc(OCCCF)cc4o3)cc2)cc1 |
| 0.12 | CN(C)c1ccc(/C=C/c2ccc(-c3nc4ccc(OCCCF)cc4s3)cc2)cc1 |
| 0.48 | CNc1ccc(/C=C/c2ccc(-c3nc4ccc(OCCCF)cc4s3)cc2)cc1 |
| 0.52 | CNc1ccc(/C=C/c2ccc(-c3nc4ccc(OCCF)cc4s3)cc2)cc1 |
| 0.57 | CN(C)c1ccc(/C=C/c2ccc(-c3nc4ccc(OCCF)cc4s3)cc2)cc1 |
| 0.59 | Nc1ccc(/C=C/c2ccc(-c3nc4ccc(OCCF)cc4s3)cc2)cc1 |
| 0.46 | CN(C)c1ccc(/C=C/c2ccc(-c3nc4ccc(OCCCF)cc4o3)cc2)cc1 |
| 0.68 | CNc1ccc(/C=C/c2ccc(-c3nc4ccc(OCCCF)cc4o3)cc2)cc1 |
| 0.45 | CN(C)c1ccc(/C=C/c2ccc(-c3nc4ccc(OCCF)cc4o3)cc2)cc1 |
| 0.47 | CN(C)c1ccc(/C=C/c2ccc(-c3nc4cc(OCCCF)ccc4o3)cc2)cc1 |
| 0.44 | CN(C)c1ccc(/C=C/c2ccc(-c3nc4cc(OCCF)ccc4o3)cc2)cc1 |
| 0.74 | CNc1ccc(/C=C/c2ccc(-c3nc4cc(OCCF)ccc4o3)cc2)cc1 |
| 0.45 | Nc1ccc(/C=C/c2ccc(-c3nc4cc(OCCCF)ccc4o3)cc2)cc1 |
| 0.55 | Nc1ccc(/C=C/c2ccc(-c3nc4ccc(OCCCF)cc4s3)cc2)cc1 |
| 0.42 | Nc1ccc(/C=C/c2ccc(-c3nc4cc(OCCCF)ccc4s3)cc2)cc1 |
| 0.77 | [11CH3]Nc1ccc(-c2nc3ccc(O)cc3s2)cc1 [PITTSBURGH COMPOUND B] |
